Experimental data: ChEMBL document CHEMBL1159098, “A new series of flavones, thioflavones, and flavanones as selective monoamine oxidase-B inhibitors” (Bioorg Med Chem, 2010); call rule not given here

Experiments:
[1] = molecular target: T1, Amine oxidase [flavin-containing] B (Homo sapiens, UniProt P27338); assay type: cell-based, BTI-TN-5B1-4
T1 sequence (P27338 whole entry): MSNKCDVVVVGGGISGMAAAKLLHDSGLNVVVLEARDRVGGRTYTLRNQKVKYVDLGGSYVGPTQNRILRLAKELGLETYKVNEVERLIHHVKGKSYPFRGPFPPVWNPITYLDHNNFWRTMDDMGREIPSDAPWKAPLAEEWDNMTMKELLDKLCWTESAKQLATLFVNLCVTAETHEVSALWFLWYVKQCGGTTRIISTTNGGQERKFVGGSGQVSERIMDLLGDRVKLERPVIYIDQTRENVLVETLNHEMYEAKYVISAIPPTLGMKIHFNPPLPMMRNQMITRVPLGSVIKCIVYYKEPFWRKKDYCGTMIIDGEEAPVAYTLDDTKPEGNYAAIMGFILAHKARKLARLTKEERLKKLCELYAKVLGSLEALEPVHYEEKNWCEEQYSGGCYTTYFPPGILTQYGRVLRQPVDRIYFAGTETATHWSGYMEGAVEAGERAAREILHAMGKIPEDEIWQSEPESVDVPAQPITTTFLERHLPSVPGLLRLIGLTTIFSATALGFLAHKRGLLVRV

[2] = molecular target: T2, Amine oxidase [flavin-containing] A (Homo sapiens, UniProt P21397); experiment: Inhibition of human recombinant MAOA expressed in BTI-TN-5B1-4 cells at 100 uM by para-tyramine oxidation assay; assay type: cell-based; conditions: for inhibition (INH): human, bti-tn-5b1-4, 100 µM; for inhibition at 100 µM: BTI-TN-5B1-4, human
T2 sequence (P21397 whole entry): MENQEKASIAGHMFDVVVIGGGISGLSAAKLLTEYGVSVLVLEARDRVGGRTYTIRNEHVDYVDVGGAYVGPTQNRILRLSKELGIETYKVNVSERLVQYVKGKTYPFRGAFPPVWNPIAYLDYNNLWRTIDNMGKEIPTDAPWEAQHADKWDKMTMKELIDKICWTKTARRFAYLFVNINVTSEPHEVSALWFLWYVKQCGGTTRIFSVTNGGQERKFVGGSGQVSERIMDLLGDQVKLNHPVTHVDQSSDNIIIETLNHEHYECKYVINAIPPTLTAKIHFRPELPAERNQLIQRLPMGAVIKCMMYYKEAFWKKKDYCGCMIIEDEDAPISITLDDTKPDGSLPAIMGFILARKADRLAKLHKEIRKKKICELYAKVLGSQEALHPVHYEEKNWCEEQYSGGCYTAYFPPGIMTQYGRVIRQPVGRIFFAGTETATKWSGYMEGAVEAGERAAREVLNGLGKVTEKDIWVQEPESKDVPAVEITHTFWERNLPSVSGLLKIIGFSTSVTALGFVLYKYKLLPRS

[3] = species: Homo sapiens; experiment: Selectivity for human MAOB over human MAOA
Summary of the method: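 Selectivity index = IC50(hMAO-A)/IC50(hMAO-B), both from Amplex Red/p-tyramine fluorimetric assays on insect-cell recombinant enzymes.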

Cc1ccc(-c2cc(=O)c3ccccc3o2)cc1
IC50 [1]: 2380 nM | inhibition (INH) [2]: Not Active | Ratio IC50 [3]: > 42

COc1ccc2c(=O)cc(-c3ccc(C)cc3)oc2c1
IC50 [1]: 11300 nM | inhibition (INH) [2]: Not Active | Ratio IC50 [3]: > 8.8

COc1ccc2c(=O)cc(-c3ccc(F)cc3)oc2c1
IC50 [1]: 5140 nM | inhibition (INH) [2]: Not Active | Ratio IC50 [3]: > 19

Cc1ccc(-c2cc(=S)c3ccccc3o2)cc1
IC50 [1]: 6690 nM | inhibition (INH) [2]: Not Active | Ratio IC50 [3]: > 15

Cc1ccc(-c2cc(=S)c3ccc(C)cc3o2)cc1
IC50 [1]: 6720 nM | inhibition (INH) [2]: Not Active | Ratio IC50 [3]: > 15

COc1ccc2c(=S)cc(-c3ccc(C)cc3)oc2c1
IC50 [1]: 7610 nM | inhibition at 100 µM [2]: 40% | Ratio IC50 [3]: > 13

COc1ccc2c(c1)O[C@H](c1ccc(F)cc1)CC2=O
IC50 [1]: 160 nM | inhibition (INH) [2]: Not Active | Ratio IC50 [3]: > 625

Cc1ccc([C@H]2CC(=O)c3ccc(C)cc3O2)cc1
IC50 [1]: 530 nM | inhibition (INH) [2]: Not Active | Ratio IC50 [3]: > 189

Cc1ccc(-c2cc(=O)c3ccc(F)cc3o2)cc1
IC50 [1]: 4330 nM | inhibition (INH) [2]: Not Active | Ratio IC50 [3]: > 23

COc1ccc(-c2cc(=O)c3ccc(F)cc3o2)cc1
IC50 [1]: 1340 nM | inhibition at 100 µM [2]: 40% | Ratio IC50 [3]: > 75

O=c1cc(-c2ccc(F)cc2)oc2cc(F)ccc12
inhibition (INH) [2]: Not Active

Fc1ccc(-c2cc(=S)c3ccc(F)cc3o2)cc1
IC50 [1]: 6890 nM | inhibition (INH) [2]: Not Active | Ratio IC50 [3]: > 15

Cc1ccc(-c2cc(=S)c3ccc(F)cc3o2)cc1
IC50 [1]: 1610 nM | inhibition at 100 µM [2]: 40% | Ratio IC50 [3]: > 62

Cc1ccc([C@@H]2CC(=O)c3ccc(C)cc3O2)cc1
IC50 [1]: 590 nM | inhibition (INH) [2]: Not Active | Ratio IC50 [3]: > 169

COc1ccc2c(c1)O[C@@H](c1ccc(F)cc1)CC2=O
IC50 [1]: 200 nM | inhibition (INH) [2]: Not Active | Ratio IC50 [3]: > 500

COc1ccc(-c2cc(=S)c3ccc(OC)cc3o2)cc1
IC50 [1]: 3340 nM | inhibition (INH) [2]: Not Active | Ratio IC50 [3]: > 30

COc1ccc(-c2cc(=S)c3ccccc3o2)cc1
IC50 [1]: 480 nM | inhibition at 100 µM [2]: 40% | Ratio IC50 [3]: > 208

COc1ccc(C2CC(=O)c3ccccc3O2)cc1 (racemic)
IC50 [1]: 2200 nM | inhibition (INH) [2]: Not Active | Ratio IC50 [3]: > 45

O=C1CC(c2ccccc2)Oc2cc(F)ccc21 (racemic)
IC50 [1]: 3770 nM | inhibition (INH) [2]: Not Active | Ratio IC50 [3]: > 27

COc1ccc(C2CC(=O)c3ccc(F)cc3O2)cc1 (racemic)
IC50 [1]: 170 nM | inhibition (INH) [2]: Not Active | Ratio IC50 [3]: > 588

COc1ccc2c(c1)OC(c1ccc(F)cc1)CC2=O (racemic)
IC50 [1]: 170 nM | inhibition (INH) [2]: Not Active | Ratio IC50 [3]: > 588

COc1ccc(C2CC(=O)c3ccc(C)cc3O2)cc1 (racemic)
IC50 [1]: 3350 nM | inhibition (INH) [2]: Not Active | Ratio IC50 [3]: > 30

O=C1CC(c2ccc(F)cc2)Oc2cc(F)ccc21 (racemic)
IC50 [1]: 670 nM | inhibition (INH) [2]: Not Active | Ratio IC50 [3]: > 149

Cc1ccc(C2CC(=O)c3ccc(F)cc3O2)cc1 (racemic)
IC50 [1]: 160 nM | inhibition (INH) [2]: Not Active | Ratio IC50 [3]: > 625

Cc1ccc2c(c1)OC(c1ccccc1)CC2=O (racemic)
IC50 [1]: 3620 nM | inhibition (INH) [2]: Not Active | Ratio IC50 [3]: > 28

Cc1ccc(C2CC(=O)c3ccc(C)cc3O2)cc1 (racemic)
IC50 [1]: 500 nM | inhibition (INH) [2]: Not Active | Ratio IC50 [3]: > 200

COc1ccc2c(c1)OC(c1ccc(C)cc1)CC2=O (racemic)
IC50 [1]: 550 nM | inhibition (INH) [2]: Not Active | Ratio IC50 [3]: > 182

COc1ccc2c(c1)OC(c1ccccc1)CC2=O (racemic)
IC50 [1]: 1470 nM | inhibition (INH) [2]: Not Active | Ratio IC50 [3]: > 68
